Experimental data taken from ChEMBL document CHEMBL1129558, “2(S)-((3,5-bis(trifluoromethyl)benzyl)-oxy)-3(S)-phenyl-4- ((3-oxo-1,2,4-triazol-5-yl)methyl)morpholine (1): a potent, orally active, morpholine-based human neurokinin-1 receptor antagonist” (J Med Chem, 1996).

Assays:
[1] = target: Substance-P receptor (Homo sapiens, UniProt P25103); test: Displacement of [125I]-labeled SP from human Tachykinin receptor 1 expressed in CHO cells; format: cell-based
How it was run: (§1)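 Human receptor expressed in CHO cells; values are given as mean with SD from 3 determinations unless otherwise stated.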

[2] = test system: Cavia porcellus; test: SP-induced dermal inflammation assay in guinea pig after peroral administration followed by SP challenge id after 1 hr; format: functional; settings: oral, read-out: ID50 (the source's name)
How it was run: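 Guinea pigs received antagonist orally, then an intradermal substance P challenge 1 h later. Read-out was SP-induced plasma extravasation in skin. Dose–response data used 5–12 animals per data point.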

[3] = target: T1, Neuromedin-K receptor (Homo sapiens, UniProt P29371); test: Displacement of [125I]-labeled SP from the human Tachykinin receptor 3 expressed in CHO cells; format: cell-based; how it was run: as §1
T1 sequence (P29371 whole entry): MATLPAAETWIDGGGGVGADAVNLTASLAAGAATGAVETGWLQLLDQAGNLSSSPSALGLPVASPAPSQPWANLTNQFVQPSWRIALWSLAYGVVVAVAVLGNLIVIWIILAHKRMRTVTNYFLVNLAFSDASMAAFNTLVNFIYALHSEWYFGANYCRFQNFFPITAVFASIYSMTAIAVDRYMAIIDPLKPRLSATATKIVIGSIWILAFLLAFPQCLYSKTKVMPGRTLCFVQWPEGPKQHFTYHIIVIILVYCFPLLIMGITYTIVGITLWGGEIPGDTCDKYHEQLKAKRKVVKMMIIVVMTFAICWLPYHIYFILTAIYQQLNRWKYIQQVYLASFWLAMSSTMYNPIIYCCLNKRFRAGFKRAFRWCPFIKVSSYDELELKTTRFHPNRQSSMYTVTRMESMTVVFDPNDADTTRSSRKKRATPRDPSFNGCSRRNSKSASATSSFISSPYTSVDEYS

[4] = target: T2, Substance-K receptor (Homo sapiens, UniProt P21452); test: Displacement of [125I]-labeled SP from the human Tachykinin receptor 2 expressed in CHO cells; format: cell-based; how it was run: as §1
T2 sequence (P21452 whole entry): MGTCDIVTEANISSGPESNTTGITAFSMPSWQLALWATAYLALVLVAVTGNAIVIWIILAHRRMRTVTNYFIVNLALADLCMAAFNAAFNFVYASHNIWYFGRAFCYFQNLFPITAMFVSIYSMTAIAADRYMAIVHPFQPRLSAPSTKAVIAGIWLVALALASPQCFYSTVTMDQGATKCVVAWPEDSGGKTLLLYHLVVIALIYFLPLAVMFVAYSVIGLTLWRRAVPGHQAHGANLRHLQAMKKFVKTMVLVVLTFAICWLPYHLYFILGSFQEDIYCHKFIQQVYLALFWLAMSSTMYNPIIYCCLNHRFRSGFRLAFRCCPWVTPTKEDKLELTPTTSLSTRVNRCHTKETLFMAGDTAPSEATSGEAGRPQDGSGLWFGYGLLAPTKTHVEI

[5] = Physicochemical property was determined; format: ADME
[6] = Inhibition of [3H]diltiazem binding to L-type [Ca2+] channel in rabbit skeletal muscle; format: tissue-based, Oryctolagus cuniculus, Muscle tissue
[7] = Physicochemical property pKa of benzyl amine was determined
[8] = Physicochemical property pKa of piperdine amine was determined

Substance-P receptor, sequence (P25103 whole entry): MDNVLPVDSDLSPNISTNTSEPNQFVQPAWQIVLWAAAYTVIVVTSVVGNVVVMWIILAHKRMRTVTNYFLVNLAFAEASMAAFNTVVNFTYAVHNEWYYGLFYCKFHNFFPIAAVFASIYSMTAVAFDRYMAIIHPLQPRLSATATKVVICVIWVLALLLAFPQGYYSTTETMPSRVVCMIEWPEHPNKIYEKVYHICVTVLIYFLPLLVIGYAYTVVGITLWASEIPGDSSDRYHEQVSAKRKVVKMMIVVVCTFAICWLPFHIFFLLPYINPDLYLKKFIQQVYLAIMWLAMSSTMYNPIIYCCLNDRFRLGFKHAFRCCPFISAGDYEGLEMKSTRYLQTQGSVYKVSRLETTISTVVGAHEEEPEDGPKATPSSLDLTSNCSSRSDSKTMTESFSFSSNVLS

| SMILES | IC50 [1] [nM] | other results |
| --- | --- | --- |
| COC(=O)CN1CCO[C@H](OCc2cc(C(F)(F)F)cc(C(F)(F)F)c2)[C@@H]1c1ccccc1 | 1.6 | – |
| FC(F)(F)c1cc(CO[C@H]2OCCN(Cn3cncn3)[C@H]2c2ccccc2)cc(C(F)(F)F)c1 | 0.13 | – |
| NC(=O)CN1CCO[C@H](OCc2cc(C(F)(F)F)cc(C(F)(F)F)c2)[C@@H]1c1ccccc1 | 1.1 | – |
| O=C(O)CN1CCO[C@H](OCc2cc(C(F)(F)F)cc(C(F)(F)F)c2)[C@@H]1c1ccccc1 | 66 | – |
| O=c1[nH]nc(CN2CCO[C@H](OCc3cc(C(F)(F)F)cc(C(F)(F)F)c3)[C@@H]2c2ccccc2)[nH]1 | 0.09 | ED50 [2]: 0.009 mg/kg; IC50 [3]: 150 nM; IC50 [4]: 7000 nM; pKa [5]: < 3; IC50 [6]: 11000 nM |
| FC(F)(F)c1cc(CO[C@@H]2OCCN[C@H]2c2ccccc2)cc(C(F)(F)F)c1 (stereo in doubt; 12) | 376 | – |
| FC(F)(F)c1cc(CO[C@H]2OCCN[C@@H]2c2ccccc2)cc(C(F)(F)F)c1 (stereo in doubt; 13) | 287 | – |
| FC(F)(F)c1cc(CO[C@@H]2OCCN[C@@H]2c2ccccc2)cc(C(F)(F)F)c1 (stereo in doubt; 14) | 59 | – |
| FC(F)(F)c1cc(CO[C@H]2OCCN[C@@H]2c2ccccc2)cc(C(F)(F)F)c1 (stereo in doubt; 20) | 21 | – |
| FC(F)(F)c1cc(CO[C@@H]2OCCN[C@@H]2c2ccccc2)cc(C(F)(F)F)c1 (stereo in doubt; 21) | 116 | – |
| FC(F)(F)c1cc(CO[C@@H]2OCCN[C@H]2c2ccccc2)cc(C(F)(F)F)c1 (stereo in doubt; 22) | 19 | – |
| COc1ccccc1CN[C@H]1CCCN[C@H]1c1ccccc1 [CP-99994] | – | pKa [7]: 4; ED50 [2]: 1.6 mg/kg; pKa [8]: 8.7; IC50 [6]: 4000 nM |
